# Data published in ChEMBL document CHEMBL5058577, “EUbOPEN Chemogenomics Library 2 (Multiplex)” (2022).
# Test system: HEK-293T
# Experiment: Multiplex assay against HEK293T
# Type: toxicity, cell-based
# Conditions: human
# In short: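 Per cents of healthy-nucleus cells form the tubulin, mitochondrial-mass and membrane-permeability phenotype values. Live cells were stained at seeding with Hoechst33342, BioTracker Green Microtubule Cytoskeleton Dye, MitoTracker Red and Annexin V Alexa Fluor 680. After compound addition they were imaged on a CQ1 microscope at 37°C and 5% CO2, and CellPathfinder machine-learning gating split them into Hoechst high-intensity objects or normal cells, normal cells into healthy, pyknosed or fragmented nuclei, and pyknosed cells into mitotic or apoptotic.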
# [1] = 12 h, 1 µM, compound concentration 1 uM, replicate 1
# [2] = 12 h, 1 µM, compound concentration 1 uM, replicate 2
# [3] = 12 h, 10 µM, compound concentration 10 uM, replicate 1
# [4] = 12 h, 10 µM, compound concentration 10 uM, replicate 2
# [5] = 24 h, 1 µM, compound concentration 1 uM, replicate 1
# [6] = 24 h, 1 µM, compound concentration 1 uM, replicate 2
# [7] = 24 h, 10 µM, compound concentration 10 uM, replicate 1
# [8] = 24 h, 10 µM, compound concentration 10 uM, replicate 2
# [9] = 48 h, 1 µM, compound concentration 1 uM, replicate 1
# [10] = 48 h, 1 µM, compound concentration 1 uM, replicate 2
# [11] = 48 h, 10 µM, compound concentration 10 uM, replicate 1
# [12] = 48 h, 10 µM, compound concentration 10 uM, replicate 2
smiles,measurement,setting,value
Cc1ccc(F)cc1C(=O)Nc1ccc(C(=O)N2Cc3cccn3Cc3ccccc32)c(Cl)c1 [LIXIVAPTAN],Population Apoptotic (%),[1],36%
same,Population Fragmented Nuclei (%),[1],5%
same,Population Healthy Nuclei (%),[1],83%
same,Population Hoechst High Intensity Objects (%),[1],7%
same,Population Membrane Permeable-Phenotype (%),[1],0%
same,Population Mitochondria Different-Phenotype (%),[1],45%
same,Population Mitotic Cells (%),[1],63%
same,Population Normal (%),[1],92%
same,Population Pyknosed Nuclei (%),[1],10%
same,Population Tubulin-Different-Phenotype (%),[1],38%
same,Total Cell Count,[1],486
same,Population Apoptotic (%),[2],40%
same,Population Fragmented Nuclei (%),[2],6%
same,Population Healthy Nuclei (%),[2],74%
same,Population Hoechst High Intensity Objects (%),[2],5%
same,Population Mitochondria Different-Phenotype (%),[2],57%
same,Population Mitotic Cells (%),[2],60%
same,Population Normal (%),[2],94%
same,Population Pyknosed Nuclei (%),[2],19%
same,Population Tubulin-Different-Phenotype (%),[2],32%
same,Total Cell Count,[2],335
same,Population Apoptotic (%),[3],46%
same,Population Fragmented Nuclei (%),[3],6%
same,Population Healthy Nuclei (%),[3],70%
same,Population Hoechst High Intensity Objects (%),[3],10%
same,Population Membrane Permeable-Phenotype (%),[3],0%
same,Population Mitochondria Different-Phenotype (%),[3],75%
same,Population Mitotic Cells (%),[3],53%
same,Population Normal (%),[3],89%
same,Population Pyknosed Nuclei (%),[3],22%
same,Population Tubulin-Different-Phenotype (%),[3],78%
same,Total Cell Count,[3],339
same,Population Apoptotic (%),[4],50%
same,Population Healthy Nuclei (%),[4],67%
same,Population Hoechst High Intensity Objects (%),[4],6%
same,Population Membrane Permeable-Phenotype (%),[4],1%
same,Population Mitochondria Different-Phenotype (%),[4],81%
same,Population Mitotic Cells (%),[4],50%
same,Population Normal (%),[4],93%
same,Population Pyknosed Nuclei (%),[4],25%
same,Population Tubulin-Different-Phenotype (%),[4],67%
same,Total Cell Count,[4],357
same,Population Apoptotic (%),[5],30%
same,Population Fragmented Nuclei (%),[5],9%
same,Population Healthy Nuclei (%),[5],77%
same,Population Hoechst High Intensity Objects (%),[5],5%
same,Population Membrane Permeable-Phenotype (%),[5],0%
same,Population Mitochondria Different-Phenotype (%),[5],30%
same,Population Mitotic Cells (%),[5],69%
same,Population Normal (%),[5],94%
same,Population Pyknosed Nuclei (%),[5],13%
same,Population Tubulin-Different-Phenotype (%),[5],24%
same,Total Cell Count,[5],595
same,Population Apoptotic (%),[6],36%
same,Population Fragmented Nuclei (%),[6],10%
same,Population Healthy Nuclei (%),[6],76%
same,Population Hoechst High Intensity Objects (%),[6],7%
same,Population Mitochondria Different-Phenotype (%),[6],42%
same,Population Mitotic Cells (%),[6],63%
same,Population Normal (%),[6],92%
same,Population Tubulin-Different-Phenotype (%),[6],22%
same,Total Cell Count,[6],423
same,Population Apoptotic (%),[7],37%
same,Population Fragmented Nuclei (%),[7],5%
same,Population Healthy Nuclei (%),[7],69%
same,Population Hoechst High Intensity Objects (%),[7],7%
same,Population Membrane Permeable-Phenotype (%),[7],0%
same,Population Mitochondria Different-Phenotype (%),[7],74%
same,Population Mitotic Cells (%),[7],62%
same,Population Normal (%),[7],92%
same,Population Pyknosed Nuclei (%),[7],24%
same,Population Tubulin-Different-Phenotype (%),[7],71%
same,Total Cell Count,[7],392
same,Population Apoptotic (%),[8],58%
same,Population Fragmented Nuclei (%),[8],8%
same,Population Healthy Nuclei (%),[8],72%
same,Population Hoechst High Intensity Objects (%),[8],6%
same,Population Mitochondria Different-Phenotype (%),[8],78%
same,Population Mitotic Cells (%),[8],41%
same,Population Normal (%),[8],93%
same,Population Pyknosed Nuclei (%),[8],19%
same,Population Tubulin-Different-Phenotype (%),[8],69%
same,Total Cell Count,[8],401
same,Population Apoptotic (%),[9],22%
same,Population Fragmented Nuclei (%),[9],12%
same,Population Healthy Nuclei (%),[9],80%
same,Population Hoechst High Intensity Objects (%),[9],2%
same,Population Membrane Permeable-Phenotype (%),[9],0%
same,Population Mitochondria Different-Phenotype (%),[9],19%
same,Population Mitotic Cells (%),[9],77%
same,Population Normal (%),[9],97%
same,Population Pyknosed Nuclei (%),[9],6%
same,Population Tubulin-Different-Phenotype (%),[9],17%
same,Total Cell Count,[9],995
same,Population Apoptotic (%),[10],17%
same,Population Hoechst High Intensity Objects (%),[10],4%
same,Population Mitochondria Different-Phenotype (%),[10],24%
same,Population Mitotic Cells (%),[10],82%
same,Population Normal (%),[10],95%
same,Population Pyknosed Nuclei (%),[10],7%
same,Population Tubulin-Different-Phenotype (%),[10],21%
same,Total Cell Count,[10],643
same,Population Apoptotic (%),[11],43%
same,Population Fragmented Nuclei (%),[11],9%
same,Population Healthy Nuclei (%),[11],74%
same,Population Hoechst High Intensity Objects (%),[11],7%
same,Population Membrane Permeable-Phenotype (%),[11],0%
same,Population Mitochondria Different-Phenotype (%),[11],72%
same,Population Mitotic Cells (%),[11],56%
same,Population Normal (%),[11],92%
same,Population Pyknosed Nuclei (%),[11],16%
same,Population Tubulin-Different-Phenotype (%),[11],69%
same,Total Cell Count,[11],489
same,Population Apoptotic (%),[12],46%
same,Population Fragmented Nuclei (%),[12],11%
same,Population Hoechst High Intensity Objects (%),[12],8%
same,Population Mitochondria Different-Phenotype (%),[12],71%
same,Population Mitotic Cells (%),[12],53%
same,Population Normal (%),[12],91%
same,Population Pyknosed Nuclei (%),[12],14%
same,Population Tubulin-Different-Phenotype (%),[12],59%
same,Total Cell Count,[12],437
